ChEMBL document CHEMBL1148894, “Triterpene saponins from the roots of Clematis chinensis” (J Nat Prod, 2004)
The source made the active and inactive calls. The rule behind the calls is not given here.

Columns and labels:
MKN-28 = experiment: Cytotoxicity against human MKN28 cells; assay type: functional; conditions: read-out: LC50 (the source's name)
OVCAR-8 = experiment: Cytotoxicity against human OVCAR8 cells; assay type: functional; conditions: read-out: LC50 (the source's name)
[1] = Cytotoxicity against human BSY1 cells; assay type: functional; conditions: BSY-1, read-out: LC50 (the source's name)
SF-295 = experiment: Cytotoxicity against human SF295 cells; assay type: functional; conditions: read-out: LC50 (the source's name)
U-251 = experiment: Cytotoxicity against human U251 cells; assay type: functional; conditions: read-out: LC50 (the source's name)
OVCAR-3 = experiment: Cytotoxicity against human OVCAR-3 cells; assay type: functional; conditions: read-out: LC50 (the source's name)
NCI-H460 = experiment: Cytotoxicity against human NCI-H460 cells; assay type: functional; conditions: read-out: LC50 (the source's name)
PC-3 = experiment: Cytotoxicity against human PC3 cells; assay type: functional; conditions: read-out: LC50 (the source's name)
HL-60 [2] = experiment: Cytotoxicity against human HL60 cells after 72 hrs by MTT assay; assay type: functional, cell-based; conditions: HL-60, 72 h
Method in brief: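 HL-60 cells (JCRB 0085) grown in RPMI 1640 with heat-inactivated 10% FBS, L-glutamine, penicillin and streptomycin. Seeded at 4 × 10^4 cells/mL, preincubated 24 h at 37 °C in 5% CO2. Samples added in EtOH-H2O (1:1) to final 0.1-50 µg/mL, with vehicle controls, then incubated 72 h. MTT added for 4 h, formazan dissolved in DMSO, A550 read. Done in triplicate; IC50 is the 50% drop in viable cells.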

HL-60 [3] = experiment: Cytotoxicity against human HL60 cells at 20 uM after 72 hrs by MTT assay; assay type: functional, cell-based

Structure (SMILES) | CC50 (MKN-28) [µM] | CC50 (OVCAR-8) [µM] | CC50 [1] [µM] | CC50 (SF-295) [µM] | CC50 (U-251) [µM] | CC50 (OVCAR-3) [µM] | CC50 (NCI-H460) [µM] | CC50 (PC-3) [µM] | IC50 (HL-60 [2]) [nM] | Activity (HL-60 [3])
C[C@@H]1O[C@@H](OC[C@H]2O[C@@H](O[C@H]3[C@H](O)[C@@H](O)[C@H](O[C@@H]4CO[C@@H](O[C@@H]5[C@@H](O)[C@H](C)O[C@@H](O[C@H]6[C@H](O[C@H]7CC[C@]8(C)[C@H]9CC=C%10[C@@H]%11CC(C)(C)CC[C@]%11(C(=O)O)CC[C@@]%10(C)[C@]9(C)CC[C@H]8C7(C)C)OC[C@H](O)[C@@H]6O)[C@@H]5O)[C@H](O)[C@@H]4O)O[C@@H]3CO)[C@H](O)[C@@H](O)[C@@H]2O)[C@H](O)[C@H](O)[C@H]1O | 30 | 71 | 5.9 | 6 | 6.3 | 47 | 40 | 6 | 2800 | 
C[C@@H]1O[C@@H](OC[C@H]2O[C@@H](O[C@H]3[C@H](O)[C@@H](O)[C@H](O[C@@H]4CO[C@@H](O[C@@H]5[C@@H](O)[C@H](C)O[C@@H](O[C@H]6[C@H](O[C@H]7CC[C@]8(C)[C@H]9CC=C%10[C@@H]%11CC(C)(C)CC[C@]%11(C(=O)O[C@@H]%11O[C@H](CO[C@@H]%12O[C@H](CO)[C@@H](O[C@@H]%13O[C@@H](C)[C@H](O)[C@@H](O)[C@H]%13O)[C@H](O)[C@H]%12O)[C@@H](O)[C@H](O)[C@H]%11O)CC[C@@]%10(C)[C@]9(C)CC[C@H]8C7(C)C)OC[C@H](O)[C@@H]6O)[C@@H]5O)[C@H](O)[C@@H]4O)O[C@@H]3CO)[C@H](O)[C@@H](O)[C@@H]2O)[C@H](O)[C@H](O)[C@H]1O |  |  |  |  |  |  |  |  |  | inactive
C[C@@H]1O[C@@H](O[C@H]2[C@H](O[C@H]3CC[C@]4(C)[C@H]5CC=C6[C@@H]7CC(C)(C)CC[C@]7(C(=O)O)CC[C@@]6(C)[C@]5(C)CC[C@H]4C3(C)C)OC[C@H](O)[C@@H]2O)[C@H](O)[C@H](O[C@@H]2OC[C@@H](O)[C@@H](O)[C@H]2O)[C@H]1O |  |  |  |  |  |  |  |  | 2300 | 
